Experimental data: ChEMBL document CHEMBL1142706, “Synthesis and evaluation of (pyridylmethylene)tetrahydronaphthalenes/-indanes and structurally modified derivatives: potent and selective inhibitors of aldosterone synthase” (J Med Chem, 2005)

Legend:
[1] = species on record: Homo sapiens; assay: In vitro IC50 ratio against human CYP11B1 to that of human CYP11B2
Outline: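 IC50 ratio from V79 MZh hamster fibroblasts expressing human CYP11B1 or CYP11B2, each incubated with [4-14C]-11-deoxycorticosterone (100 nM) and inhibitor at no fewer than three concentrations; steroids extracted into ethyl acetate and quantified by HPTLC with phosphoimaging.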

[2] = target: T1, CYP17 (Homo sapiens, UniProt P05093); assay: In vitro inhibition of human CYP17 expressed in Escherichia coli incubated with 2.5 uM of substrate progesterone in presence of 2.5 uM of compound; conditions: probe progesterone
T1 sequence (P05093 whole entry): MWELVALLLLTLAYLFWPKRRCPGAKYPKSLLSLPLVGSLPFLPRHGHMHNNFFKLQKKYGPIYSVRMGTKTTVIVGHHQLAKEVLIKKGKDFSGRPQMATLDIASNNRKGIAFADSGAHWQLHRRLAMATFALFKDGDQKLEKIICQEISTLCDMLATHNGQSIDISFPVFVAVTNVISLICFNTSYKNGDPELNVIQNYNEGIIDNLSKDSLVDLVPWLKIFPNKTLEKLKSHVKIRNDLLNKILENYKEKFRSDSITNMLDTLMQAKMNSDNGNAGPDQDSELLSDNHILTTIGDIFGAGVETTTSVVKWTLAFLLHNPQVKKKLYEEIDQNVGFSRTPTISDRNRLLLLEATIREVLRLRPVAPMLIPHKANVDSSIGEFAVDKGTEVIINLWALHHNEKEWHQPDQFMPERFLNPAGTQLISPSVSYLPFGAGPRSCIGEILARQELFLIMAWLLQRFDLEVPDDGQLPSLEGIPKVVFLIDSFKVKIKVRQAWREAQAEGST

[3] = target: T2, Cytochrome P450 11B2, mitochondrial (Homo sapiens, UniProt P19099); assay: In vitro inhibitory concentration against human CYP11B2 expressed in V79MZh hamster fibroblasts incubated with 100 nM of substrate deoxy-corticosterone in presence of the compound
T2 sequence (P19099 whole entry): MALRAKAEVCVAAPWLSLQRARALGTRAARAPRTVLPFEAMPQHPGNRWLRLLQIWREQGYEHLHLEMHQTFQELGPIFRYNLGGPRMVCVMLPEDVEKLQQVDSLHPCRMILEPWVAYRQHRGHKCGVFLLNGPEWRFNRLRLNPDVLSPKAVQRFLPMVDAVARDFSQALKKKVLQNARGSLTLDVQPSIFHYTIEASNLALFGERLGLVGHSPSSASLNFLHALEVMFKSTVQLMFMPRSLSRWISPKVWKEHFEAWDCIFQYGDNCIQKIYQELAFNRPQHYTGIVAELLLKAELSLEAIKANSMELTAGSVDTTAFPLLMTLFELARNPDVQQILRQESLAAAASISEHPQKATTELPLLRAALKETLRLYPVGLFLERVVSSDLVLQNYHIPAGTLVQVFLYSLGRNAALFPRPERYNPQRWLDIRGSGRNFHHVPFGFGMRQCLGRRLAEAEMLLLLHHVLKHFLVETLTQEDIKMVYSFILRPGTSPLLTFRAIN
Outline: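 Intact V79 MZh hamster fibroblasts expressing human CYP11B1 or CYP11B2, incubated with [4-14C]-11-deoxycorticosterone (100 nM) and inhibitor at no fewer than three concentrations to give IC50. Stopped with ethyl acetate, shaken, centrifuged (10 000g, 2 min); steroids in organic phase analysed by HPTLC/phosphoimager. Mean of four determinations, standard deviation less than 5%.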

[4] = target: T3, Aromatase (Homo sapiens, UniProt P11511); assay: In vitro inhibitory concentration against human placental CYP19 incubated with 500 nM of substrate androstenedione in presence of the compound
T3 sequence (P11511 whole entry): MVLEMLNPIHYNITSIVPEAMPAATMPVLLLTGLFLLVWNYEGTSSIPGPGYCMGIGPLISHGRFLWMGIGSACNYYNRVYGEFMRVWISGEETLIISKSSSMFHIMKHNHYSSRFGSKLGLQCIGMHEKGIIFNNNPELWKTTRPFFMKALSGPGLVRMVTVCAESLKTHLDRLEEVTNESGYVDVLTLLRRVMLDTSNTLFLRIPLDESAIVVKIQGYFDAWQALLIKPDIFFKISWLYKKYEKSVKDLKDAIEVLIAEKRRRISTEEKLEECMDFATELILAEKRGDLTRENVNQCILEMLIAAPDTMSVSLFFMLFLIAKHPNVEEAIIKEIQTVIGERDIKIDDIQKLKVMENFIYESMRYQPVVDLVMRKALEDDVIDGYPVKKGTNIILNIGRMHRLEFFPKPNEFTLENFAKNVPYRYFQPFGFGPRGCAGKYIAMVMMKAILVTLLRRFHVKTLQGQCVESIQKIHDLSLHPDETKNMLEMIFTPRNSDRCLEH

[5] = target: T2, Cytochrome P450 11B2, mitochondrial; assay: In vitro inhibition of human CYP11B2 expressed in Schizosaccharomyces pombe incubated with 100 nM of substrate deoxy-corticosterone in presence of 500 nM of compound
[6] = target: T4, Cytochrome P450 11B1, mitochondrial (Homo sapiens, UniProt P15538); assay: In vitro inhibitory concentration against human CYP11B1 expressed in V79 MZh hamster fibroblasts incubated with 100 nM of substrate deoxy-corticosterone in presence of the compound
T4 sequence (P15538 whole entry): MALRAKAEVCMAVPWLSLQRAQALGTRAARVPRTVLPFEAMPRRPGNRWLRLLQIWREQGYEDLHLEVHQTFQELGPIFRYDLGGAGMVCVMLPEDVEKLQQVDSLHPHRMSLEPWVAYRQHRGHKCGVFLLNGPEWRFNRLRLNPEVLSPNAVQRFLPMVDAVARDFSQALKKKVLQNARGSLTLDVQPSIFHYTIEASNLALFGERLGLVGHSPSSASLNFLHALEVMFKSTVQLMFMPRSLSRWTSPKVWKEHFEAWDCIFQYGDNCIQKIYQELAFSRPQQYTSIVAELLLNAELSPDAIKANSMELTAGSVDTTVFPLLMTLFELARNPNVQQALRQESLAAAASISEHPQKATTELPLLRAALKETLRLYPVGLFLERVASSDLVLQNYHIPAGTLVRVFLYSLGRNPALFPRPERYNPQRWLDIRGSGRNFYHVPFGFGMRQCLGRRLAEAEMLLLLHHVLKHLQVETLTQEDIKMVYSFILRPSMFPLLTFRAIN

| Structure (SMILES) | Selectivity ratio [1] | inhibition at 2.5 µM [2] | IC50 [3] | IC50 [4] | inhibition at 0.5 µM [5] | IC50 [6] |
| --- | --- | --- | --- | --- | --- | --- |
| COc1ccc2c(c1)CCC/C2=C\c1ccncc1 | – | – | 0.022 µM | 0.8 µM | 31% | – |
| Cc1ccc2c(c1)/C(=C\c1ccncc1)CC2 | – | – | 0.008 µM | 1.71 µM | 46% | – |
| COc1ccc2c(c1)/C(=C/c1ccncc1)CC2 | – | – | 0.003 µM | – | 26% | – |
| Clc1ccc2c(c1)CC/C2=C/c1ccncc1 | – | – | 0.301 µM | 1.99 µM | 37% | – |
| Fc1ccc2c(c1)CC/C2=C\c1cccc2ncccc12 | – | – | 0.014 µM | > 36 µM | 0% | – |
| Clc1cccc2c1CC/C2=C/c1cccnc1 | 21.1 | 32% | 0.031 µM | – | – | – |
| C(=C(c1ccccc1)c1ccccc1)c1cccnc1 | – | – | 0.009 µM | 3.63 µM | 5% | – |
| C(=C1/CCCc2ccccc21)/c1cccnc1 | 32.5 | 9% | 0.022 µM | – | – | – |
| Fc1cccc2c1CC/C2=C\c1cccnc1 | 36.9 | 42% | – | – | – | – |
| C(=C1\CCCc2ccccc21)/c1cccnc1 | 10.1 | 24% | – | – | – | – |
| C(=C1/CC(c2ccccc2)c2ccccc21)/c1cccnc1 (configuration not stated) | – | – | 0.003 µM | 4.06 µM | 0% | – |
| COc1ccc2c(c1)CCC/C2=C/c1ccncc1 | – | – | 0.056 µM | 1.01 µM | 36% | – |
| Fc1ccc2c(c1)CC/C2=C\c1ccnc2ccccc12 | – | – | 0.02 µM | > 36 µM | 0% | – |
| Clc1cccc2c1CC/C2=C\c1cccnc1 | 33.8 | 14% | 0.009 µM | – | – | – |
| C(=C(c1ccccc1)c1ccccc1)c1ccncc1 | – | – | 0.022 µM | 0.1 µM | 32% | – |
| C(=C1c2ccccc2-c2ccccc21)c1ccncc1 | – | – | 0.005 µM | 2.74 µM | 6% | – |

| Structure (SMILES) | Selectivity ratio [1] | inhibition at 2.5 µM [2] | IC50 [3] | IC50 [4] | inhibition at 0.5 µM [5] | IC50 [6] |
| --- | --- | --- | --- | --- | --- | --- |
| Fc1cccc2c1CC/C2=C/c1cccnc1 | – | 53% | – | 0.18 µM | 40% | – |
| C(=C1c2ccccc2-c2ccccc21)c1cccnc1 | – | – | 0.006 µM | 4.81 µM | 0% | – |
| Cc1ccc2c(c1)/C(=C/c1ccncc1)CC2 | – | – | 0.004 µM | 1.28 µM | 41% | – |
| N#Cc1ccc(C2CCCc3cncn32)cc1 (configuration not stated) [FADROZOLE] | – | 5% | – | – | – | – |
| COc1cc2c(cc1OC)/C(=C/c1ccncc1)CCC2 | – | – | 0.011 µM | 0.09 µM | 29% | – |
| C(=C1/CCc2ccccc21)/c1ccncc1 | – | – | 0.008 µM | – | – | – |
| COc1ccc2c(c1)CC/C2=C/c1cncs1 | – | – | 0.005 µM | 4.83 µM | 17% | – |
| Fc1ccc2c(c1)CC/C2=C/c1ccnc2ccccc12 | – | – | 0.014 µM | > 36 µM | 0% | – |
| CC1C/C(=C\c2cccnc2)c2ccccc21 (configuration not stated) | – | – | – | 3.68 µM | 47% | – |
| Fc1ccc2c(c1)CC/C2=C/c1cccc2ncccc12 | – | – | 0.031 µM | > 36 µM | 0% | – |
| Fc1ccc2c(c1)CC/C2=C/c1cncnc1 | – | – | – | 0.79 µM | 14% | – |
| COc1cc2c(cc1OC)/C(=C/c1cccnc1)CCC2 | – | 6% | – | 0.98 µM | 5% | – |
| COc1ccc2c(c1)CC/C2=C\c1cncs1 | – | – | 0.017 µM | 4.33 µM | 18% | – |
| Clc1ccc2c(c1)CC/C2=C\c1ccncc1 | – | – | 1.52 µM | – | – | 1.52 µM |
| COc1ccc2c(c1)/C(=C\c1ccncc1)CC2 | – | – | 0.026 µM | – | 24% | – |

Now from value to compound, other results behind:

| Selectivity ratio [1] | inhibition at 2.5 µM [2] | IC50 [3] | IC50 [4] | inhibition at 0.5 µM [5] | Structure (SMILES) | IC50 [6] |
| --- | --- | --- | --- | --- | --- | --- |
| 15.8 | 20% | – | – | – | COc1ccc2c(c1)CCC/C2=C\c1cccnc1 | – |
| 56.6 | 26% | – | – | – | Clc1ccc2c(c1)CC/C2=C\c1cccnc1 | – |
| – | 3% | – | 3.93 µM | 27% | Cc1ccc2c(c1)/C(=C/c1cccnc1)CC2 | – |
| 52.4 | 16% | – | – | – | Brc1ccc2c(c1)CC/C2=C\c1cccnc1 | – |
| 11.4 | 16% | 0.011 µM | – | – | Fc1ccc2c(c1)CC/C2=C/c1cccnc1 | – |
| – | – | 0.059 µM | – | 11% | COc1ccc2c(c1)CC/C2=C\c1ccncc1 | – |
| 30 | 13% | – | – | – | CCOc1ccc2c(c1)CC/C2=C\c1cccnc1 | – |
| – | 1% | – | > 36 µM | 0% | C(=C1/CCc2cc(OCc3ccccc3)ccc21)/c1cccnc1 | – |
| – | 2% | – | 4.6 µM | 43% | Cc1ccc2c(c1)/C(=C\c1cccnc1)CC2 | – |
| – | 5% | – | 6.36 µM | 29% | COc1ccc2c(c1)/C(=C/c1cccnc1)CC2 | – |
| 3.7 | 28% | – | – | – | Clc1ccc2c(c1)CC/C2=C/c1cccnc1 | – |
| 0.2 | 17% | – | – | – | COc1ccc2c(c1)CCC/C2=C/c1cccnc1 | – |
| 7.1 | 40% | – | – | – | Cc1cccc2c1CC/C2=C\c1cccnc1 | – |
| 10.9 | 6% | – | – | – | CCOc1ccc2c(c1)CC/C2=C/c1cccnc1 | – |
| – | – | 0.055 µM | – | 13% | COc1ccc2c(c1)CC/C2=C/c1ccncc1 | – |
| – | 16% | – | 12.6 µM | 12% | Cc1cccc2c1CC/C2=C/c1cccnc1 | – |
| 1.9 | 24% | – | – | – | Brc1ccc2c(c1)CC/C2=C/c1cccnc1 | – |
| 42.6 | 36% | – | – | – | COc1ccc2c(c1)CC/C2=C\c1cccnc1 | – |
| 35.4 | 5% | – | – | – | COc1cccc2c1/C(=C/c1cccnc1)CC2 | – |
| 44.4 | 17% | 0.007 µM | – | – | Fc1ccc2c(c1)CC/C2=C\c1cccnc1 | – |
| 30.4 | 49% | 0.026 µM | – | – | COc1ccc2c(c1)CC/C2=C/c1cccnc1 | – |
